Measurements from ChEMBL document CHEMBL1138513, “Glucose promoiety enables glucose transporter mediated brain uptake of ketoprofen and indomethacin prodrugs in rats” (J Med Chem, 2009).

Columns and labels:
Brain [1] = experiment: (§1) Metabolic stability in rat brain homogenate assessed as half life by HPLC; format: ADME, tissue-based
Procedure, shortened: (§2)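 Prodrug incubated at 37 °C in rat brain homogenate diluted to 20% (v/v), or in liver homogenate diluted to 50% (v/v), in isotonic 0.16 M phosphate buffer, pH 7.4. Aliquots quenched with acetonitrile and centrifuged; remaining prodrug and released parent drug measured by HPLC. Pseudo-first-order t1/2 reported; mean ± sd, n = 3.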

[2] = Chemical stability in aqueous phosphate buffer at pH 7.4 assessed as half life by HPLC; format: physicochemical
Procedure, shortened: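 Prodrug dissolved in preheated 0.16 M phosphate buffer, pH 7.4, ionic strength 0.5, held at 37 °C in a water bath. Samples taken at intervals and remaining prodrug measured by HPLC. Pseudo-first-order t1/2 taken from the slope of log remaining prodrug versus time; mean ± sd, n = 2.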

[3] = target: T1, Solute carrier family 2, facilitated glucose transporter member 1 (Rattus norvegicus) (UniProt P11167); experiment: Inhibition of GluT1-mediated [14C]D-glucose uptake in Wistar rat brain at 20 mM by perfusion technique
T1 sequence (whole entry): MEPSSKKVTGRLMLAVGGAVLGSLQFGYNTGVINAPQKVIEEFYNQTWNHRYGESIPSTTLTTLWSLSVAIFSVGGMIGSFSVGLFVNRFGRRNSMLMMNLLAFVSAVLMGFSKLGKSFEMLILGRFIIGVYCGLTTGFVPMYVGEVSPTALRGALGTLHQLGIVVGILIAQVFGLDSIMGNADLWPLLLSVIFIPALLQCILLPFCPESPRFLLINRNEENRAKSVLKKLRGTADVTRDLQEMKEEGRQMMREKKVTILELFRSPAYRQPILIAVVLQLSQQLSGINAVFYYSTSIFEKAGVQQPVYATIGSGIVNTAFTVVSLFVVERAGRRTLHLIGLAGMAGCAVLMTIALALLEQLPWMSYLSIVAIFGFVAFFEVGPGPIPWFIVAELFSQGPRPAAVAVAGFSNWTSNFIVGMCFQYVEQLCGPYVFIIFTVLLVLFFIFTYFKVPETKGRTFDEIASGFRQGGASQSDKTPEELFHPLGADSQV

[4] = Metabolic stability in rat liver homogenate assessed as half life by HPLC; format: ADME, tissue-based; procedure, shortened: as §2
[5] = as §1; format: ADME, tissue-based; procedure, shortened: as §2
Brain [6] = experiment: Drug uptake in Wistar rat brain at 1000 uM by perfusion technique; format: ADME, tissue-based; conditions: in vivo
Procedure, shortened: (§3)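 In situ brain perfusion via the right common carotid artery in adult male Wistar rats (200-230 g) under ketamine/xylazine ip. Prodrug in perfusion medium with 1% DMSO, pH 7.4, perfused 60 s at 37 °C, then washed with cold (5 °C) prodrug-free medium for 30 s. Brain hemisphere analysed by HPLC; uptake in pmol/mg/min, mean ± sd, n = 3.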

Brain [7] = experiment: Drug uptake in Wistar rat brain at 3500 uM by perfusion technique; format: ADME, tissue-based; conditions: in vivo; procedure, shortened: as §3
Brain [8] = experiment: Drug uptake in Wistar rat brain at 450 uM by perfusion technique; format: ADME, tissue-based; conditions: in vivo; procedure, shortened: as §3
[9] = target: T1, Solute carrier family 2, facilitated glucose transporter member 1 (Rattus norvegicus); experiment: Inhibition of GluT1-mediated [14C]D-glucose uptake in Wistar rat brain at 80 uM by perfusion technique
Brain [10] = experiment: Drug uptake in Wistar rat brain at 150 uM by perfusion technique […]; format: ADME, tissue-based; conditions: in vivo
Procedure, shortened: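 Carrier-mediated uptake blocked nonspecifically by cold in male Wistar rats. Capillaries first washed 30 s with 5 °C prodrug-free medium, then perfused 60 s with 5 °C prodrug solution at 150 µM, then washed again with cold medium. Brain prodrug measured by HPLC; mean ± sd, n = 3.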

Brain [11] = experiment: Drug uptake in Wistar rat brain at 15000 uM by perfusion technique; format: ADME, tissue-based; conditions: in vivo; procedure, shortened: as §3
Brain [12] = experiment: Drug uptake in Wistar rat brain at 150 uM by perfusion technique in presence of D-glucose; format: ADME, tissue-based; conditions: in vivo
Procedure, shortened: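 Male Wistar rats, in situ carotid brain perfusion. Prodrug at 150 µM given for 60 s at 37 °C in perfusion medium (1% DMSO, pH 7.4) with 50 mM D-glucose added, followed by a 30 s cold prodrug-free wash. Brain prodrug measured by HPLC; uptake in pmol/mg/min, mean ± sd, n = 3.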

[13] = target: T1, Solute carrier family 2, facilitated glucose transporter member 1 (Rattus norvegicus); experiment: Inhibition of GluT1-mediated [14C]D-glucose uptake in Wistar rat brain at 80 uM after 30 seconds perfusion measured after drug washout from brain capillary 30 seconds before [14C]D-glucose challenge
Procedure, shortened: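 Reversibility test in male Wistar rats. Brain perfused first with prodrug at 80 µM for 30 s, then with prodrug-free medium for 30 s to wash the capillaries, then with 0.2 µCi/mL [14C]D-glucose for 30 s. PA product of [14C]D-glucose then determined.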

Brain [14] = experiment: Drug uptake in Wistar rat brain at 150 uM by perfusion technique; format: ADME, tissue-based; conditions: in vivo; procedure, shortened: as §3
[15] = target: T1, Solute carrier family 2, facilitated glucose transporter member 1 (Rattus norvegicus); experiment: (§4) Inhibition of GluT1-mediated [14C]D-glucose uptake in Wistar rat brain by perfusion technique
Procedure, shortened: (§5)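 Rat brain PA product of 0.2 µCi/mL [14C]D-glucose measured by in situ perfusion with prodrug co-perfused at concentrations from 0.1 to 1000 µM or 0.01 to 80 µM. IC50 obtained by nonlinear regression; mean ± sd, n = 2.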

[16] = target: T2, Solute carrier family 2, facilitated glucose transporter member 1 (Rattus norvegicus, UniProt P11167); experiment: as §4; procedure, shortened: as §5
T2 sequence (P11167 whole entry): T1 sequence (whole entry)

Structure (SMILES)	Activity (Brain [1])	half-life [2] [min]	inhibition [9] [%]	Drug uptake (Brain [10]) [pmol/mg/min]	Drug uptake (Brain [12]) [pmol/mg/min]	PA [13] [mL/s/g]	Drug uptake (Brain [14]) [pmol/mg/min]	Activity [15]	IC50 [16] [µM]	also measured
COc1ccc2c(c1)c(CC(=O)OCC(=O)OC[C@H]1O[C@@H](O)[C@H](O)[C@@H](O)[C@@H]1O)c(C)n2C(=O)c1ccc(Cl)cc1	Unstable	180	–	–	–	–	–	–	–	–
OC[C@H]1OC(O)[C@H](O)[C@@H](O)[C@@H]1O (some centres not stated)	–	–	–	–	–	–	–	–	–	inhibition [3]: 73.8%
COc1ccc2c(c1)c(CC(=O)OC(C)C(=O)OC[C@H]1O[C@@H](O)[C@H](O)[C@@H](O)[C@@H]1O)c(C)n2C(=O)c1ccc(Cl)cc1 (some centres not stated)	Unstable	570	–	–	–	–	–	–	–	–
CC(C(=O)OC[C@H]1O[C@@H](O)[C@H](O)[C@@H](O)[C@@H]1O)c1cccc(C(=O)c2ccccc2)c1 (some centres not stated)	–	5310	75.5	0.515	0.513	0.0033	1.33	Dose-dependent effect	32.9	half-life [4]: 8.6 min; half-life [5]: 43.5 min; Drug uptake (Brain [6]): 7.78 pmol/mg/min; Drug uptake (Brain [7]): 20.77 pmol/mg/min; Drug uptake (Brain [8]): 3.55 pmol/mg/min; Drug uptake (Brain [11]): 93.21 pmol/mg/min
COc1ccc2c(c1)c(CC(=O)OC[C@H]1O[C@@H](O)[C@H](O)[C@@H](O)[C@@H]1O)c(C)n2C(=O)c1ccc(Cl)cc1	–	2430	96.7	0.599	1.806	0.0032	1.993	Dose-dependent effect	0.71	–
